Source: PubChem
FLuc stim CS: affects firefly luciferase, flagging false hits in luciferase stimulation screens. ATPlite luciferase biochemical, luminescence, 10 min; 0 = ATP-free wells, 1 = DMSO control. activation factor at 10 µM. 200,000 tested, under 10 active. AID 1027;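 active means luciferase activation factor, scaled between plate controls, of at least 2 with compound at 10 µM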
Target sequence (P08659 whole entry, looked up): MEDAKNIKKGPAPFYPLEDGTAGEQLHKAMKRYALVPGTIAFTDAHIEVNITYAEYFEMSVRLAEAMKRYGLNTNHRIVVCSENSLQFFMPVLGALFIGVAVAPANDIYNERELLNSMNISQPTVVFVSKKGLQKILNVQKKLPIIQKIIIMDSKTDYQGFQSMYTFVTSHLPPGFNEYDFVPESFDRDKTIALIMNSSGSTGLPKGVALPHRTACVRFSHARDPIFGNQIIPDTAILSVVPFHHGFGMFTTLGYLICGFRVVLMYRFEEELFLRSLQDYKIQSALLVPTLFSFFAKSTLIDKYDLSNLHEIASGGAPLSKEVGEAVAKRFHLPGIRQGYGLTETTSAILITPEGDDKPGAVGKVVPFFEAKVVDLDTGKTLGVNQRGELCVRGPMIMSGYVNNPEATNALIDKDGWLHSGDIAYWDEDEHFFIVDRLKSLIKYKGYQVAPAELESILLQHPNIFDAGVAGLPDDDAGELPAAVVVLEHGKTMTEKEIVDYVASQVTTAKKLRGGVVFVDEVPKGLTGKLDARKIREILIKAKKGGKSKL
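assay system = Luciferase/luciferin detection reagent, cell-free biochemical luciferase assay | also added = ATP substrate | times = 10 min post-reagent at room temperature | measured by = luminescence from luciferase reaction | measure = luciferase activation, seen as luminescence increase over controls | benchmarks = low control with PBS replacing ATP, high control enzyme plus ATP without compound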
STAT1 act: STAT1 signaling activation; NIH 3T3 STAT1-luciferase reporter, IFN-gamma, luminescence; 100% = IFN-gamma alone, no compound; activation (% of control), % at 5.5 µM; 200,000 tested, 2.6% active;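 active means activation above the screen-wide mean activation plus 3 SD, cut at about 130% in these data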;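 further: raw ratio to IFN-gamma control signal so 100% means no change and 0% no light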
NF-kB neuron act: NF-kB expression increase, human neuronal cells; NF-kB reporter expression; hits give high values; fold change at 12.5 µM; 190,000 tested, 1.6% active; in the data active means fold change above about 3.3
sdo1 growth: sdo1-depleted yeast growth rescue; 140,000 tested, 0.21% active; S. cerevisiae sdo1-depleted JHY4D growth rescue, OD600 30 h; hits give high values; pdr5 snq2 efflux-pump mutant strain; z-score at 10 µM;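 active means z-score above 3 at both the 24 hr and the 30 hr optical density reads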;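 further: z-score against mean and SD of all compound wells on the same plate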
FLuc inh counter: counter-screen for luciferase assay inhibitors: firefly luciferase inhibition. inhibition, % at 10 µM. AID 1006. ATPLite firefly luciferase biochemical luminescence, 10 min. P08659. 200,000 tested, 1.5% active;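 active means inhibition above about 50% when tested at 10 µM, limit read from the data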
APP 5'UTR act: activates APP 5'UTR luciferase reporter | SH-SY5Y APP 5'UTR luciferase reporter, luminescence; zero percent = DMSO vehicle wells | activation, % at 2 µM | 190,000 tested, 1% active | AID 1276;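 active means activation above a set limit, based on mean plus 3 SD of controls, cut at about 140% in these data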
Starred values were filed as active, the others as inactive; nt = no result shown. Only some compounds are listed: those with a hit (about 4.3% of all), similar ones and a draw of the others.

SMILES	FLuc stim CS	STAT1 act	NF-kB neuron act	sdo1 growth	FLuc inh counter	APP 5'UTR act
O=C(NCCN1CCOCC1)c1cccs1	1	97	0.92	0.86	3	4
COC(=O)CC1C(=O)NCCN1C(=O)CSc1nnnn1-c1ccc(OC)cc1 (configuration not stated)	1	100	1.2	nt	-2	14
CC(C)CCn1c(O)c(N=NC(=O)Cn2ccc(C(F)(F)F)n2)c2ccccc21	1	103	0.95	-0.53	-4	21
CCOc1ccccc1OCC(=O)Nc1nc2ccccc2[nH]1	0.8	104	1.7	nt	19	-29
O=C(NC1=NCCS1)c1cc2ccccc2o1	0.1	96	4.8*	0	86*	127
COc1cc(/C=C2/CCc3ccccc3C2=O)cc(OC)c1OC	1	105	3.8*	-1.3	0	27
CCOC(=O)Cc1[nH]nc2c1C(c1ccsc1)C(C#N)=C(N)O2 (configuration not stated)	1.1	78	1.8	nt	-8	-6
c1coc(-c2nnc(-c3ccc4c(c3)OCO4)o2)c1	0.6	133*	2.6	1.3	38	88
CC1(C)Cc2ccccc2C2=NNC(=O)C2=N1	1	139*	0.4	nt	1	-1
Cc1ccc(C)c(N(CC(=O)NCCC2=CCCCC2)S(C)(=O)=O)c1	1.1	98	1	-0.73	-10	-15
CCOC(=O)N1CCN(c2ccc(O)cc2)CC1	1.1	95	3.5*	0.36	-6	24
C=CCNc1nc(-c2sc(NC(C)=O)nc2C)cs1	1	123	1.4	0.6	-2	10
O=C(CN(C(=O)c1csnn1)c1cccc2c1CCCC2)NC1CCCC1	1	98	1.2	nt	-4	-20
Cn1cc(/C=C/C(=O)c2ccccc2)c2ccccc21	nt	nt	nt	nt	nt	200*
CC(C)(C)c1ccc(C(=O)Nc2ccc(CC(=O)O)cc2)o1	0.5	50	0.38	0.85	51*	nt
CS(=O)(=O)N1N=C(c2ccccc2)CC1c1ccc2c(c1)OCO2 (configuration not stated)	1	137*	2	0.56	3	0
Cc1ccc(OC(=O)Cn2c(C(F)(F)F)nc3ccccc32)cc1	1.1	95	1.5	-0.5	-9	16
COCC(C)N=C1NN=C(c2ccc(NC(C)=O)cc2)CS1 (configuration not stated)	0.8	100	1.3	nt	20	30
O=C(Nc1ccc(F)cc1F)c1noc2c1CCC2	1	124	1.9	0.06	4	58
O=C(NCCN1CCOCC1)c1cc(-c2ccccc2)on1	1.1	110	6.3*	0.17	-6	29
Cc1cc(/C=C(\C#N)C(=O)NC2CC2)c(C)[nH]1	0.6	145*	2.3	0.2	42	39
O=C(Cc1cccs1)N/N=C/C=C\c1ccco1	0.9	117	1.5	1.5	14	21
COC(=O)c1cc(-c2ccc(OC)c(OC)c2)n[nH]1	1	99	0.81	0.84	-3	-13
COc1cc(/C=N/NC(=O)Nc2ccccc2)ccc1OC(C)=O	0.9	142*	2	0.75	14	39
Cc1sc2nc(-c3ccccc3)oc(=O)c2c1C	0.8	118	3.2	nt	16	29
SMILES	FLuc stim CS	STAT1 act	NF-kB neuron act	sdo1 growth	FLuc inh counter	APP 5'UTR act
CC(C)COc1ccc(-c2nnc(-c3ccncc3)o2)cc1	0.9	136*	2.8	-0.34	7	34
O=C(NCCc1cccs1)c1cccs1	0.8	134*	2.3	nt	16	94
COc1cc(/C=C2\CCc3ccccc3C2=O)cc(OC)c1OC	1	95	3.1	-1.6	3	7
NC(=O)CSc1nc(N)c2c3c(sc2n1)CCCCC3	0.8	109	1.4	0.48	24	11
O=c1[nH]c(CSc2ccccn2)nc2c1cnn2-c1ccccc1	1	111	1.4	-0.75	-2	22
Cc1nn(Cc2ccccc2)c(C)c1NC(=O)CSc1n[nH]c(C)c1[N+](=O)[O-]	1.1	93	1.1	0.85	-5	5
COc1ccc(/C=N/n2c(C)cc(C)c(C(N)=O)c2=O)cc1	1	103	1.4	1.4	-4	-7
CN1CCN(C(=O)c2ccccc2-c2nc(-c3ccccc3)no2)CC1	1	105	1.5	-0.18	1	19
COc1ccc(-c2cc(C(=O)N3CCN(c4ccccc4)CC3)c3ccccc3n2)cc1	0.4	105	1.1	nt	64*	-75
O=C(NN(c1ccccc1)c1ccccc1)c1ccc([N+](=O)[O-])o1	1	93	3.5*	nt	-3	18
CNCCCOc1ccc2c(c1)CCC2	1	113	0.79	nt	-2	16
Cc1ccc(OCc2ccc(C(=O)N3CCOCC3)cc2)cc1C	0.9	142*	1.8	-0.33	9	nt
O=C(COc1ccccc1)N1CCc2ccccc21	0.6	134*	2.4	-0.01	40	78
Cc1ccc(C(=O)c2cc([N+](=O)[O-])ccc2N2CCOCC2)cc1C	1	110	1.8	-1.5	0	-93
O=C(CSc1ncnc2ccccc12)NCC(=O)c1ccccc1	1	92	1.1	nt	0	9
Cc1ccc(S(=O)(=O)N2CCC(C(=O)NNC(=O)c3ccncc3)CC2)cc1	1	95	1	nt	-3	14
COc1ccc2cc(-c3cc(C(=O)O)c4ccccc4n3)ccc2c1	0	36	6.3*	0.78	98*	84
Cc1cc(/C=C(\C#N)c2nc3ccccc3[nH]2)c(C)n1C	0.2	142*	2.7	-0.89	78*	57
CNC(=S)NNC(=O)c1ccc(=O)n(Cc2cccc(C(F)(F)F)c2)c1	1.1	95	1.5	nt	-5	1
CCN1C(=O)c2ccc(C(=O)Nc3ncc(C)s3)cc2C1=O	0.1	114	1.8	nt	86*	2
COc1ccc(NC(=O)/C(C#N)=C\c2ccc(N3CCOCC3)o2)cc1	0.2	126	1.3	nt	84*	47
O=C(NC1CCCCCCC1)c1ccc2c(c1)OCO2	0.6	125	6.9*	-0.77	43	153*
Cc1ccc(C(=O)/C=C/c2c[nH]c3ccccc23)cc1	0.9	118	3.5*	-1.8	13	62
Cc1ccccc1/C=C\c1nc2ccccc2c(=O)[nH]1	0.4	121	4.4*	nt	56*	164*
COc1ccc2c(c1)CCc1c(C(=O)NCc3cccnc3)noc1-2	0.9	112	1.4	1.2	9	24
NC(=O)c1ccccc1NC(=O)/C=C/c1ccccc1	0.2	129*	3.6*	0.83	82*	104
COc1cc(/C=C2\CC/C(=C\c3cc(OC)c(O)c(OC)c3)C2=O)cc(OC)c1O	1	132*	0.67	-0.21	-2	-5
